What is called IC50 is the concentration that gives 50% inhibition. The half-life is the time in which the quantity being followed falls by half. Broadly, the AUC(0-inf) is the area under the concentration-time curve extrapolated to infinity. Read a low AUC(0-inf) as less exposure. For orientation: Tmax means the time at which the peak concentration occurs. A word on the bioavailability: it is the share of a dose that reaches the circulation, judged against a reference dose that is usually intravenous. Read a low bioavailability as little systemic uptake.

SMILES strings stand for the structures.

1 compound from ChEMBL document CHEMBL3585325, “Discovery of (1R,2S)-2-{[(2,4-Dimethylpyrimidin-5-yl)oxy]methyl}-2-(3-fluorophenyl)-N-(5-fluoropyridin-2-yl)cyclopropanecarboxamide (E2006): A Potent and Efficacious Oral Orexin Receptor Antagonist” (J Med Chem, 2015) can be followed below.

Data set [1] has as its system Mus musculus. As to the kind of experiment: Sleep promoting activity in C57BL/6NCrlCrlj mouse assessed as increase in non-REM sleep at 30 mg/kg, po administered immediately prior to beginning of dark cycle measured during first 3 hrs after drug administration by electroencephalogram/electromyogram analysis (reference value: 62.6 min). The class given is functional. In outline:
(§1)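 Male C57BL/6NCrlCrlj mice implanted with EEG/EMG electrodes were dosed orally in 10% Cremophor EL, 5% DMSO in saline just before lights-off (ZT12) and recorded from ZT12 to ZT20. Group sizes were n=6 dosed and n=7 vehicle. Stages were scored by software with blinded visual confirmation; cumulative first-3-h times are mean with SEM. Dunnett's test was run after one-way ANOVA.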

For a further data set, the target named is T1, Cytochrome P450 2C8 (Homo sapiens, UniProt P10632).
T1 sequence (P10632 whole entry): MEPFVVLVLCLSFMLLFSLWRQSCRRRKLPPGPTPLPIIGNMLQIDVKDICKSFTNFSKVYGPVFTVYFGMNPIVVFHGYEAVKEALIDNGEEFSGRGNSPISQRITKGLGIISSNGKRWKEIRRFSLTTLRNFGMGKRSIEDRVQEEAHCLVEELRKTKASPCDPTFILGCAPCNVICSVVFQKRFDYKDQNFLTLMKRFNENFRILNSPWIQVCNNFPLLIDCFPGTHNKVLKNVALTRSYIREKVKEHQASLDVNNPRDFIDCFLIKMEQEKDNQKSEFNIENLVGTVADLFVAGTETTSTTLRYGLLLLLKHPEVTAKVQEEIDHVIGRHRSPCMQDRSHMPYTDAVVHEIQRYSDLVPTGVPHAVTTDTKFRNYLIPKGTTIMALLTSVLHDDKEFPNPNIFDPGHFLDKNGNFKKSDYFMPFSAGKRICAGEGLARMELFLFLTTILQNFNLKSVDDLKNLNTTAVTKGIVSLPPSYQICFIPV
The data set can be described thus: Inhibition of CYP2C8 in human liver microsomes using rosiglitazone as susbtrate incubated for 30 mins prior to substrate addition for 10 mins by LC-MS/MS analysis. The class given is ADME. A general note: Liver microsomes are a subcellular fraction often used to study metabolism.

Data set [2] in a line: Half life in C57BL/6NCrlCrlj mouse at 1 mg/kg, iv by LC-MS/MS analysis. The class given is ADME, organism-based. The conditions noted are these: in vivo. The method in brief:
(§2)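 Male C57BL/6NCrlCrlj mice dosed intravenously at 1 mg/kg in 10% DMSO in water. Blood was taken from the tail vein at set time points and spun to plasma. Concentrations were measured by LC-MS/MS (MRM, positive mode) against a 1/x²-weighted standard curve with internal standard. Parameters came from noncompartmental analysis.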

The subject of data set [3] is Mus musculus. The data set can be described thus: Sleep promoting activity in C57BL/6NCrlCrlj mouse assessed as increase in REM sleep at 10 mg/kg, po administered immediately prior to beginning of dark cycle measured during first 3 hrs after drug administration by electroencephalogram/electromyogram analysis (reference value: 0.6 min). Format: functional. The method in brief:
as §1

The target in a further data set is Cytochrome P450 2D6 (Homo sapiens, UniProt P10635). The data set can be described thus: Inhibition of CYP2D6 in human liver microsomes using bufuralol as susbtrate incubated for 30 mins prior to substrate addition for 10 mins by LC-MS/MS analysis. The class given is ADME.
Sequence of Cytochrome P450 2D6 (P10635 whole entry): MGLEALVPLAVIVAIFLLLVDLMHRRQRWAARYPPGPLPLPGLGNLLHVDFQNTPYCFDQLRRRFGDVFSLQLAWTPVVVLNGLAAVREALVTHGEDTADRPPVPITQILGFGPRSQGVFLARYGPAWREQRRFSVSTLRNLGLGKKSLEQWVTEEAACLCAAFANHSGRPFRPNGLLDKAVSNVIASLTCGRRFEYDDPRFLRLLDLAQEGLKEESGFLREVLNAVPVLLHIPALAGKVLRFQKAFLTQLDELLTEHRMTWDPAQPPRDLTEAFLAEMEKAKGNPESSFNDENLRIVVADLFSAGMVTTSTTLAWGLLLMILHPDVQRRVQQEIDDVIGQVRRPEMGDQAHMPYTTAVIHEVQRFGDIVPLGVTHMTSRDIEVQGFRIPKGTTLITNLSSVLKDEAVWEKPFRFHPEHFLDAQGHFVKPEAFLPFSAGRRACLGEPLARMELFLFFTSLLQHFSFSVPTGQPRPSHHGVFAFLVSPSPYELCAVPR
Data set [4] can be described thus: AUC (0 to infinity) in C57BL/6NCrlCrlj mouse at 10 mg/kg, po by LC-MS/MS analysis. The class given is ADME, organism-based. On the set-up: dose 10 mg/kg, route oral, time infinity. The conditions noted are these: in vivo. The method in brief: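 Male C57BL/6NCrlCrlj mice dosed orally at 10 mg/kg in 10% Cremophor EL, 5% DMSO in saline. Tail-vein blood was taken at set time points and spun to plasma. Quantified by LC-MS/MS (MRM, positive mode) with internal standard and a 1/x²-weighted calibration. Parameters came from noncompartmental analysis.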

A short description of data set [5]: AUC (0 to infinity) in C57BL/6NCrlCrlj mouse at 1 mg/kg, iv by LC-MS/MS analysis. The class given is ADME, organism-based. Also noted: dose 1 mg/kg, time infinity, route intravenous. Conditions: in vivo. The method in brief:
as §2

Data set [6] deals with Mus musculus. As to the kind of experiment: Sleep promoting activity in C57BL/6NCrlCrlj mouse assessed as increase in non-REM sleep at 10 mg/kg, po administered immediately prior to beginning of dark cycle measured during first 3 hrs after drug administration by electroencephalogram/electromyogram analysis (reference value: 62.6 min). The class given is functional. In outline: as §1

Data set [7] relates to Mus musculus. The data set can be described thus: Sleep promoting activity in C57BL/6NCrlCrlj mouse assessed as reduction in wakefulness time at 10 mg/kg, po administered immediately prior to beginning of dark cycle measured during first 3 hrs after drug administration by electroencephalogram/electromyogram analysis (reference value: 116.7 min). The class given is functional. In outline: as §1

Data set [8] in a line: Tmax in C57BL/6NCrlCrlj mouse at 30 mg/kg, po by LC-MS/MS analysis. The class given is ADME, organism-based. Conditions: in vivo.
Data set [9] in a line: Drug uptake in C57BL/6NCrlCrlj mouse CSF at 10 mg/kg, po administered as single dose measured after 1 hr by LC-MS/MS analysis. The class given is ADME, organism-based, Cerebrospinal fluid. Conditions: read-out: Drug uptake. In outline: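 Male C57BL/6NCrlCrlj mice given a single 10 mg/kg oral dose as a suspension in 0.5% aqueous methylcellulose. At 1 or 3 h, under pentobarbital anesthesia, CSF was taken from the cisterna magna and then blood from the abdominal aorta (spun to plasma). Samples were acetonitrile-precipitated with deuterated internal standard and run by LC-MS/MS. Values are mean with SEM.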

The target of data set [10] is Voltage-gated inwardly rectifying potassium channel KCNH2 (Homo sapiens, UniProt Q12809). As to the kind of experiment: Inhibition of human ERG.
Sequence of Voltage-gated inwardly rectifying potassium channel KCNH2 (Q12809 whole entry): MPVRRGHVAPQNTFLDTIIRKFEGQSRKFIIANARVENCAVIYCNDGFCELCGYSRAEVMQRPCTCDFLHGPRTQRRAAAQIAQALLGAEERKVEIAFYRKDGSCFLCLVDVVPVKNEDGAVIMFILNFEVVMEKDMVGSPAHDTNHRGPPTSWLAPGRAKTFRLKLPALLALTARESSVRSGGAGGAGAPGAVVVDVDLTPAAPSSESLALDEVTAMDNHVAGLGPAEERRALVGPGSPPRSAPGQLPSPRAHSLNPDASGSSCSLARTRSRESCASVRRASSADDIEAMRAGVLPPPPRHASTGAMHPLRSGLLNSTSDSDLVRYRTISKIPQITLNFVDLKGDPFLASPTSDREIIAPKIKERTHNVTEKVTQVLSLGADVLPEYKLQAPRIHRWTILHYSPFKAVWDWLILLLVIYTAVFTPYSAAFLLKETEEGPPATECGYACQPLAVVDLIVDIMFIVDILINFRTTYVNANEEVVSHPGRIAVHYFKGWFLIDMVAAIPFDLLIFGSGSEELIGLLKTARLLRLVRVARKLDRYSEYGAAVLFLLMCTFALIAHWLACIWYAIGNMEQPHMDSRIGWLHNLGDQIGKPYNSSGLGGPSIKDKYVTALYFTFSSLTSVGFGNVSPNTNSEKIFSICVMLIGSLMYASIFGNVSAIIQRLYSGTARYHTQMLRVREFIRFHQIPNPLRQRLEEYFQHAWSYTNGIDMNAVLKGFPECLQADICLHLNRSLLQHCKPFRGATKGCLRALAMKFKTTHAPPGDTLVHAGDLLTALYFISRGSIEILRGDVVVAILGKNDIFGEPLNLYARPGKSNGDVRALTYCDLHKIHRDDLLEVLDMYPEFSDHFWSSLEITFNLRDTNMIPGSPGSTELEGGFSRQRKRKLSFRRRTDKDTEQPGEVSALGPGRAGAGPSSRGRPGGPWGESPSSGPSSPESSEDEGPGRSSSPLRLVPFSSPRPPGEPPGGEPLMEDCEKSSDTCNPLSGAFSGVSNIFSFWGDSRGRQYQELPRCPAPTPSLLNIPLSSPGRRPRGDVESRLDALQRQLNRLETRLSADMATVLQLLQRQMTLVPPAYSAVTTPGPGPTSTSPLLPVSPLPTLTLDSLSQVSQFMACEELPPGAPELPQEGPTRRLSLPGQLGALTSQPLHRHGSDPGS
Data set [11] can be described thus: Oral bioavailability in C57BL/6NCrlCrlj mouse at 10 mg/kg by LC-MS/MS analysis. Format: ADME, organism-based. The conditions noted are these: in vivo. In outline:
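Oral dose of 10 mg/kg in 10% Cremophor EL, 5% DMSO in saline; intravenous reference of 1 mg/kg in 10% DMSO in water; male C57BL/6NCrlCrlj mice. Tail-vein plasma was quantified by LC-MS/MS. F% = (mean AUC0–inf po/dose po)/(mean AUC0–inf iv/dose iv) × 100.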

Data set [12] can be described thus: Metabolic stability in human liver microsomes assessed as residual ratio at 0.1 uM after 15 mins by LC-MS analysis. The class given is ADME. The conditions noted are these: read-out: Stability. In outline:
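Compound at 0.1 μM in 0.1% DMSO incubated with human liver microsomes (0.2 mg/mL), with or without an NADPH-generating system, for 15 min at 37 °C. Reaction stopped with acetonitrile/methanol (7:3) containing propranolol internal standard. Parent compound was measured by LC-MS; residual ratio given with NADPH relative to without.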

A short description of data set [13]: Volume of distribution at steady state in C57BL/6NCrlCrlj mouse at 1 mg/kg, iv by LC-MS/MS analysis. The class given is ADME, organism-based. Conditions: in vivo, read-out: Vdss. The method in brief:
as §2

As to `Cc1ncc(OC[C@@]2(c3cccc(F)c3)C[C@H]2C(=O)Nc2ccc(F)cn2)c(C)n1` [LEMBOREXANT], the Time with Mus musculus [1] is 95.5 min; in the data set on Mus musculus [3], 3.6 min; with Mus musculus [6], 99.3 min; in the data set on Mus musculus [7] it was 77.1 min. Further, the IC50 was greater than 20 µM against Cytochrome P450 2C8, greater than 20 µM against Cytochrome P450 2D6 and 6.1 µM in [10]. In data set [2], this compound showed a half-life of 2.16 h. Also, the AUC(0-inf) in data set [4] stood at 1910 ng·h/mL; in data set [5], 1030 ng·h/mL. In addition, the Tmax in [8] came out at 1 h. Also, the concentration at 1 h in [9] worked out at 32.8 nM. This compound yielded a bioavailability in [11] of 18.5%. Further, the remaining at 0.25 h, 0.1 µM in [12] is 90%. The Vd in data set [13] stood at 2.71 L/kg.
